According to ChEMBL document CHEMBL1159390, “Plakortides M and N, bioactive polyketide endoperoxides from the Caribbean marine sponge Plakortis halichondrioides” (J Nat Prod, 2003):
Active and inactive are the calls of the source. The calls are words filed in the database; no cut-off is given here.

Assays:
[1] = tested on: Plasmodium falciparum; test: Antimalarial activity against Plasmodium falciparum; assay type: functional, organism-based
[2] = tested on: Mycobacterium tuberculosis; test: Antitubercular activity against Mycobacterium tuberculosis H37Rv at 6.25 ug/mL; assay type: functional, organism-based
[3] = tested on: SF-295; test: Cytotoxicity against human SF295 cells; assay type: functional, cell-based
Procedure, shortened: (§1)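 Tested in the NCI in vitro antitumor screen of 60 human tumour cell lines, after a prior NCI three-cell-line, one-dose primary anticancer assay.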

[4] = tested on: SF-539; test: Cytotoxicity against human SF539 cells; assay type: functional, cell-based; procedure, shortened: as §1
[5] = tested on: U-251; test: Cytotoxicity against human U251 cells; assay type: functional, cell-based; procedure, shortened: as §1
[6] = tested on: SK-MEL-2; test: Cytotoxicity against human SK-MEL-2 cells; assay type: functional, cell-based; procedure, shortened: as §1
[7] = tested on: M14; test: Cytotoxicity against human M14 cells; assay type: functional, cell-based; procedure, shortened: as §1
[8] = tested on: COLO 205; test: Cytotoxicity against human COLO205 cells; assay type: functional, cell-based; procedure, shortened: as §1
[9] = tested on: PC-3; test: Cytotoxicity against human PC3 cells; assay type: functional, cell-based; procedure, shortened: as §1
[10] = tested on: LOX IMVI; test: Cytotoxicity against human LOXIMVI cells; assay type: functional, cell-based; procedure, shortened: as §1
[11] = tested on: IGROV-1; test: Cytotoxicity against human IGROV1 cells; assay type: functional, cell-based; procedure, shortened: as §1
[12] = tested on: NCI/ADR-RES; test: Cytotoxicity against human NCI/ADR-RES cells; assay type: functional, cell-based; procedure, shortened: as §1
[13] = tested on: HCT-116; test: Cytotoxicity against human HCT116 cells; assay type: functional, cell-based; procedure, shortened: as §1
[14] = tested on: HOP-62; test: Cytotoxicity against human HOP62 cells; assay type: functional, cell-based; procedure, shortened: as §1
[15] = tested on: MCF7; test: Cytotoxicity against human MCF7 cells; assay type: functional, cell-based; procedure, shortened: as §1
[16] = tested on: HT-29; test: Cytotoxicity against human HT-29 cells; assay type: functional, cell-based; procedure, shortened: as §1
[17] = tested on: T47D; test: Cytotoxicity against human T47D cells; assay type: functional, cell-based; procedure, shortened: as §1
[18] = tested on: SK-OV-3; test: Cytotoxicity against human SKOV3 cells; assay type: functional, cell-based; procedure, shortened: as §1
[19] = tested on: OVCAR-3; test: Cytotoxicity against human OVCAR-3 cells; assay type: functional, cell-based; procedure, shortened: as §1
[20] = Cytotoxicity against human […] cells; assay type: functional, cell-based; procedure, shortened: as §1
[21] = tested on: A549; test: Cytotoxicity against human A549 cells; assay type: functional, cell-based; procedure, shortened: as §1
[22] = tested on: ACHN; test: Cytotoxicity against human ACHN cells; assay type: functional, cell-based; procedure, shortened: as §1
[23] = tested on: CCRF-CEM; test: Cytotoxicity against human CCRF-CEM cells; assay type: functional, cell-based; procedure, shortened: as §1
[24] = tested on: UO-31; test: Cytotoxicity against human UO31 cells; assay type: functional, cell-based; procedure, shortened: as §1
[25] = tested on: SR; test: Cytotoxicity against human SR cells; assay type: functional, cell-based; procedure, shortened: as §1
[26] = tested on: DU-145; test: Cytotoxicity against human DU145 cells; assay type: functional, cell-based; procedure, shortened: as §1
[27] = tested on: NCI-H460; test: Cytotoxicity against human NCI-H460 cells; assay type: functional, cell-based; procedure, shortened: as §1
[28] = tested on: 786-0; test: Cytotoxicity against human 786-0 cells; assay type: functional, cell-based; procedure, shortened: as §1

| SMILES | Activity [2] | IC50 [3] [nM] | IC50 [4] [nM] | IC50 [5] [nM] | IC50 [6] [nM] | IC50 [7] [nM] | IC50 [8] [nM] | IC50 [9] [nM] | IC50 [10] [nM] | IC50 [11] [nM] | IC50 [12] [nM] | IC50 [13] [nM] | IC50 [14] [nM] | IC50 [15] [nM] | IC50 [16] [nM] | IC50 [17] [nM] | IC50 [18] [nM] | IC50 [19] [nM] | IC50 [20] [nM] | IC50 [21] [nM] | also measured |
| --- | --- | --- | --- | --- | --- | --- | --- | --- | --- | --- | --- | --- | --- | --- | --- | --- | --- | --- | --- | --- | --- |
| CC/C=C/[C@H](CC)C/C(=C/[C@@]1(CC)C[C@H](CC)[C@H](CC(=O)OC)OO1)CC | inactive | – | – | – | – | – | – | – | – | – | – | – | – | – | – | – | – | – | – | – | IC50 [1]: ≥ 50 µg/mL |
| CC/C=C/[C@H](CC)C/C=C/[C@@]1(CC)C[C@H](CC)[C@H](CC(=O)OC)OO1 | inactive | – | – | – | – | – | – | – | – | – | – | – | – | – | – | – | – | – | – | – | – |
| CC/C=C/[C@H](CC)C/C=C/[C@@]1(CC)C[C@H](CC)[C@H](CC(=O)O)OO1 [PLAKORTIDE M] | – | 1800 | 1800 | 1700 | 11100 | 6800 | 1500 | 1600 | 500 | 600 | 1800 | 2000 | 1600 | 2900 | 1400 | 2200 | 1300 | 2000 | 1300 | 1800 | IC50 [22]: 1700 nM; IC50 [23]: 200 nM; IC50 [24]: 1400 nM; IC50 [25]: 400 nM; IC50 [26]: 1900 nM; IC50 [27]: 1800 nM; IC50 [28]: 1600 nM |
| CC/C=C/[C@H](CC)C/C(=C/[C@@]1(CC)C[C@H](CC)[C@H](CC(=O)O)OO1)CC [PLAKORTIDE N] | – | 300 | 1500 | 500 | 1700 | 1600 | 1300 | 300 | 30 | 60 | 400 | 400 | 900 | 1800 | 500 | 1300 | 1900 | 1100 | < 10 | 100 | IC50 [22]: 200 nM; IC50 [23]: 100 nM; IC50 [24]: 10 nM; IC50 [25]: 100 nM; IC50 [26]: 400 nM; IC50 [27]: 200 nM; IC50 [28]: 1300 nM |
